SMILES strings stand for the structures. Activity calls are given as the source filed them. No cut-off for these calls is given here.

IC50 and Activity data for 11 compounds are collected here from ChEMBL document CHEMBL1136925, “Structure-activity relationship of cyanine tau aggregation inhibitors” (J Med Chem, 2009).

Data set [1] is described as follows: Inhibition of His-tagged human recombinant 2N4R tau protein aggregation assessed as inhibition octadecyl sulphate-induced fibrillation by filter trap assay.
The species entered for data set [2] is Homo sapiens. The data set is described as follows: Induction of human tau aggregation in human tau P301L mutant expressing JNPL3 transgenic mouse brain slices at >=300 nM.
The species entered for data set [3] is Homo sapiens. The data set is described as follows: Inhibition of human tau aggregation in human tau P301L mutant expressing JNPL3 transgenic mouse brain slices at 100 nM.
Data set [4] deals with Brain. The data set is described as follows: Induction of apoptosis in human tau P301L mutant expressing JNPL3 transgenic mouse brain slice assessed as cleaved PARP1 after 7 days by densitometry. Format: tissue-based. Conditions: 168 h. A digest of the protocol:
(§1)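 Cortex and hippocampus slices (400 μm) cut from postnatal day 10 JNPL3 mouse brain, cultured 14 days on membrane inserts in 25% serum medium, then dosed for 7 days. The contralateral hemisphere received DMSO vehicle (0.008% final) as within-animal control. Slices were sonicated in cold RIPA with protease/phosphatase inhibitors and spun 20,000g for 20 min at 4°C. Supernatant α-tubulin and cleaved PARP1 were immunoblotted and quantified by densitometry (n = 3), normalized to vehicle.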

Data set [5] is filed under the species Homo sapiens. The data set is described as follows: Inhibition of human tau aggregation in human tau P301L mutant expressing JNPL3 transgenic mouse brain slices at 0.1 nM to 1 uM after 7 days. Format: tissue-based. The gist of the method:
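Slices from postnatal day 10 JNPL3 mice were cultured 14 days, then exposed 7 days to compound (0.1 nM–1 μM). The contralateral hemisphere received DMSO (0.008%) as control. RIPA extracts were equalized for total protein, incubated in 1% sarkosyl for 30 min at room temperature, and spun 100,000g for 1 h at 20°C. The insoluble pellet was boiled in SDS buffer, immunoblotted with CP27 and quantified by densitometry (n = 3) relative to vehicle.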

Data set [6] relates to Brain. The data set is described as follows: Induction of apoptosis in human tau P301L mutant expressing JNPL3 transgenic mouse brain slice assessed as change in alpha-tubulin level at 1 nM after 7 days by densitometry. The format is tissue-based. Conditions: 168 h, 0.001 µM. The gist of the method: as §1
For data set [7], the species on record is Homo sapiens. Put plainly: Inhibition of His-tagged human recombinan2N4R tau protein aggregation assessed as inhibition octadecyl sulphate-induced fibrillation up to 10 uM by filter trap assay.
The species named for data set [8] is Homo sapiens. The data set is described as follows: Inhibition of His-tagged human recombinan2N4R tau protein aggregation assessed as inhibition octadecyl sulphate-induced fibrillation at 10 uM by filter trap assay.

In the case of `CCN1/C(=C/C=C/C=C/C=C/c2sc3ccccc3[n+]2CC)Sc2ccccc21`, the half-maximal inhibitory concentration (IC50) (usually the point on the concentration scale where inhibition reaches its midpoint) in data set [1] was 5 µM.

`CCCN1/C(=C/C=C/C2=[N+](CCC)c3ccccc3C2(C)C)C(C)(C)c2ccccc21`: the IC50 in data set [1] amounted to 2.57 µM.

Regarding `CCN1/C(=C/C(C)=C/c2sc3ccccc3[n+]2CC)Sc2ccccc21.[I-]`, the outcome in the data set listed under Homo sapiens [2] and in the data set filed under Homo sapiens [5] was Active. For the same compound, in the data set listed under Homo sapiens [3], the outcome was inactive. For the same compound, the Activity result with Brain [4] and in the data set with Brain [6] was “Non-toxic” throughout. Also, in data set [1], the IC50 is 0.28 µM.

In the case of `CCN1/C(=C/C(C)=C/c2sc3c4ccccc4ccc3[n+]2CC)Sc2c1ccc1ccccc21`, the IC50 in data set [1] turned out to be 3.29 µM.

Regarding `CCN1/C(=C/C=C/C=C/c2sc3ccccc3[n+]2CC)Sc2ccccc21` [DITHIAZANINE IODIDE], the IC50 in data set [1] came to 2.15 µM.

Turning to `CCC(/C=C1\Sc2ccc(OC)cc2N1CCO)=C\c1sc2ccc(OC)cc2[n+]1CCO`, in data set [1], the IC50 came to 0.29 µM.

For the compound `CCCCCCN1/C(=C/C=C/c2sc3ccccc3[n+]2CCCCCC)Sc2ccccc21`, in the data set filed under Homo sapiens [7], the outcome was inactive. Further, the IC50 in data set [1] is above 10 µM.

As to `CC(/C=C1\Sc2ccccc2N1CCCS(=O)(=O)[O-])=C\c1sc2ccccc2[n+]1CCCS(=O)(=O)[O-].CC[n+]1ccccc1`, the half-maximal inhibitory concentration (IC50) in data set [1] was above 10 µM.

Turning to `CCN1/C(=C/c2sc3ccccc3[n+]2CC)Sc2ccccc21`, in data set [1], the IC50 stood at 10 µM.

For `CCN1/C(=C/C=C/c2oc3ccccc3[n+]2CC)Oc2ccccc21`, the outcome in the data set listed under Homo sapiens [8] was inactive. Further, in data set [1], the 50% inhibitory concentration (IC50) was above 10 µM.

As to `CCN1/C(=C/C=C/c2sc3ccccc3[n+]2CC)Sc2ccccc21`, in data set [1], the half-inhibitory concentration (IC50) came to 0.96 µM.
